# Only some compounds are listed: those with a hit (about 1.6% of all), similar ones and a draw of the others.
# TLR9-MyD88 inh = TLR9-MyD88 interaction inhibition; Q9NR96+Q99836; inhibition, % at 4.98 µM; actives 0.21% (n = 340,000); AID 504734; CHO BLA complementation TLR9-MyD88, CCF4 FRET ratio;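 active = inhibition above the mean over all tested compounds plus 3 SD, cut at about 21% in these data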
# Dynein transport = dynein cargo transport inhibition; AID 1381; 3617.4 mouse cells, GR-EGFP nuclear translocation imaging; test concentration mostly 20 µM; stimulated with dexamethasone, 1 µM; active compounds read low; z-score, hits read low; actives 0.47% (n = 220,000);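 active = plate z-score of nuclear minus cytoplasmic receptor signal below a set negative limit, without overly bright fluorescence or cell loss, cut at about -3.5 in these data, passing the limit was not always enough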;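 also: z-score of nuclear minus cytoplasmic ring GR-EGFP intensity difference per well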
#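 medium = tetracycline-free induction medium containing charcoal-stripped FBS | also added = 1.0 µM final dexamethasone stimulus | schedule = 48 h induction, 1 h compound, 30 min dex at 37 °C | technique = fixed, Hoechst-stained cells imaged at 10x for EGFP | measure = GR-EGFP nuclear translocation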
# TLR4-MyD88 BLA = inhibitors of human TLR4-MyD88 binding. HeLa CL3-4 TLR4/MyD88 BLA complementation, FRET ratio. actives 0.18% (n = 200,000). inhibition, % at 8.4 µM. O00206+Q99836; in the data active = inhibition above about 25%
# ABHD5-PLIN5 inh = ABHD5-PLIN5 protein interaction inhibition. Split G. princeps luciferase complementation, luminescence, 4 h. AID 602281. Q00G26+Q8WTS1. actives 0.78% (n = 360,000). inhibition, % at 4 µM;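 active = inhibition above the mean inhibition across every tested compound plus 3 SD, cut at about 22% in these data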
# Beta2AR agonist = human beta-2 adrenergic receptor agonism by FAP. P07550. Am2.2-beta2AR cells, FAP receptor internalization, flow cytometry. response, % (concentration not given with the values). actives 0.43% (n = 340,000). AID 504454;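 active = response above a set limit, near 3 SD of response in nonfluorescent compounds, cut at about 42% in these data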
# NOD2-RIPK2 inh = NOD2-RIPK2 protein interaction inhibition | CHO BLA complementation NOD2-RIPK2, CCF4 ratio | inhibition, % at 4.98 µM | actives 0.38% (n = 360,000) | AID 624267; in the data active = inhibition above about 21%
# Target sequence (O43353 whole entry, looked up): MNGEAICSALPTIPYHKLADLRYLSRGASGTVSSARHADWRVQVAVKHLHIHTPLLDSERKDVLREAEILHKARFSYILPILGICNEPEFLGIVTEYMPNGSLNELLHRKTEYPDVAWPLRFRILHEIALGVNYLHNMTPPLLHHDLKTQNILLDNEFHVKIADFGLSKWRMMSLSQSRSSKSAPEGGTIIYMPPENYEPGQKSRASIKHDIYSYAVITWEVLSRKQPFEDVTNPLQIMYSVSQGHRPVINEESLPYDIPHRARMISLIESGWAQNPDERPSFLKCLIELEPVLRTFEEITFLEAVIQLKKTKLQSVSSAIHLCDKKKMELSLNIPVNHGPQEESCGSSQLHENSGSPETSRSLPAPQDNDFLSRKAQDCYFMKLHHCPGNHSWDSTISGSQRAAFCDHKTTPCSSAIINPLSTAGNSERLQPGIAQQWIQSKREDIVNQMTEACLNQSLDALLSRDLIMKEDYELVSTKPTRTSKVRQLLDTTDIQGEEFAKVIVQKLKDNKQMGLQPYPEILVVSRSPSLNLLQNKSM
# TLR9-MyD88 cf = TLR9-MyD88 interaction inhibition, confirmation; inhibition, % at 4.98 µM; shares compounds with TLR9-MyD88 inh; AID 540250; actives 51% (n = 680); CHO TLR9/MyD88 BLA complementation, CCF4 FRET ratio;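 active = mean inhibition across three repeats above about 21% taken from the earlier screen, limit read from the data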;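 also: blue over green emission ratio reports constitutive TLR9 MyD88 association via BLA complementation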
# BLA counter-1 = non-selective beta-lactamase inhibitors in TLR9-MyD88 counter-screen; shares compounds with TLR9-MyD88 inh; CHO-BLA cells, CCF4 FRET ratio, BLA reporter; inhibition, % at 4.98 µM; actives 7% (n = 680); AID 540251;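 active = mean inhibition above a 50% cutoff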;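 also: counterscreen of TLR9-MyD88 hits on CMV-driven BLA in CHO-K1 cells; higher means less blue over green ratio so more BLA blockade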
# TLR9 CHO tox = counter-screen for TLR9-MyD88 inhibitors: cytotoxicity in CHO cells | inhibition, % at 4.98 µM | AID 588336 | actives 39% (n = 680) | luminescence | shares compounds with TLR9-MyD88 inh; in the data active = inhibition above about 11%
# ABHD5 PLIN5 conf = ABHD5-PLIN5 interaction inhibition, confirmed. biochemical ABHD5-PLIN5 interaction, luminescence. shares compounds with ABHD5-PLIN5 inh. inhibition, % at 4 µM. AID 651612. actives 67% (n = 2,200); in the data active = inhibition above about 23%
# HNF4 counter = counter-screen for ABHD5-PLIN5 inhibitors: HNF4 split-luciferase; shares compounds with ABHD5-PLIN5 inh; HNF4 dimerization, luminescence, biochemical; inhibition, % at 4 µM; actives 77% (n = 2,200); AID 651674;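 active = mean inhibition across replicate wells exceeding the computed hit threshold, cut at about 13% in these data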;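 also: light from luciferase halves that rejoin when HNF4 fusion proteins dimerize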
# NOD2 RIPK2 conf = NOD2-RIPK2 interaction inhibition confirmed; inhibition, % at 4.98 µM; actives 70% (n = 1,200); shares compounds with NOD2-RIPK2 inh; CHO cells, NOD2-RIPK2 BLA complementation, CCF4 FRET; AID 624370;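 active = mean inhibition across replicates above a set limit taken from the earlier primary screen, cut at about 21% in these data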
# BLA counter-2 = NOD2-RIPK2 counterscreen BLA reporter activity; shares compounds with NOD2-RIPK2 inh; CHO BLA reporter, CCF4 FRET ratio; inhibition, % at 4.98 µM; actives 57% (n = 1,200);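 active = mean inhibition above the low-control mean inhibition plus three low-control SD, cut at about 11% in these data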
# Hits are given with their value; - = inactive; . = not tested or not shown; ! = repeats disagree.
SMILES,TLR9-MyD88 inh,Dynein transport,TLR4-MyD88 BLA,ABHD5-PLIN5 inh,Beta2AR agonist,NOD2-RIPK2 inh,TLR9-MyD88 cf,BLA counter-1,TLR9 CHO tox,NOD2 RIPK2 conf,BLA counter-2,others
O=C(O)c1cccc2c1C(=O)N(CC1CCCO1)C2 (configuration not stated),-,-,-,-,-,-,.,.,.,.,.,
O=[N+]([O-])c1ccc(N/N=C/C=C/c2ccco2)cc1,40,.,.,-,-,55,37,-,-,63,68,
COc1ccc(C(O)c2nc(/C=C/c3ccc(C(F)(F)F)cc3)cs2)cc1 (configuration not stated),.,.,.,-,.,-,.,.,.,.,.,
Cc1ccc(/C=C2/Sc3ccccc3N(CC(=O)NCC3CCCO3)C2=O)cc1 (configuration not stated),-,.,.,-,-,-,.,.,.,.,.,
CC(=O)Oc1c(-c2ccc(Br)o2)oc2ccccc2c1=O,27,.,.,-,-,25,-,-,-,35,34,
CCC(c1nnnn1-c1ccc2c(c1)OCCO2)N1CCN(C(=O)C2CCCO2)CC1 (configuration not stated),.,.,.,-,.,-,.,.,.,.,.,
O=C(Nc1ccc(Cl)cc1)Nc1cccc2nsnc12,21,-,.,-,-,21,-,-,-,35,36,
Cc1ccc(S(=O)(=O)c2cc3ccccc3oc2=O)cc1,-,-,-,-,-,-,.,.,.,.,.,
Cc1noc2ncnc(Sc3c(Cl)cccc3Cl)c12,23,-,-,-,-,37,22,-,-,34,-,
COC(=O)CNC(=O)CN1C(=O)N(c2cccc(Cl)c2)C(N(O)C(=O)Nc2cccc(Cl)c2)C1(C)C (configuration not stated),32,-,-,-,-,26,-,-,-,-,23,
COC(=O)c1cn[nH]c1NC(=S)Nc1ccc(C)cc1Cl,23,-,-,-,-,50,-,-,-,27,12,
O=C(Nc1cccc(C(F)(F)F)c1)c1csc(-c2ccncc2)n1,-,-,-,-,-,-,.,.,.,.,.,
COC(=O)c1scc2c(=O)cc(C(F)(F)F)[nH]c12,63,-,.,-,-,72,50,55,-,74,78,
C=CCn1c(O)c(C2=c3ccccc3=NC2=O)s/c1=N/c1nccs1,-,-,-,-,-,-,.,.,.,.,.,
O=C1C(SCCO)=C(SCCO)C(=O)c2ccccc21,64,.,.,97,-,84,84,-,99,92,34,ABHD5 PLIN5 conf=104;HNF4 counter=111
CC1=C(C(=O)N2CCOCC2)CC(CC(=O)NCC2CCCCC2)C(=O)N1Cc1ccc(C(C)(C)C)cc1 (configuration not stated),.,.,.,-,.,-,.,.,.,.,.,
CC(C)C[C@@H]1CN=C(N)N1C[C@@H]1CCCN1C[C@@H](C(C)C)N1C[C@@H](Cc2ccccc2)N(CCc2ccc(Cl)c(Cl)c2)C1=N,-,.,.,-,-,-,.,.,.,.,.,

# Source: PubChem
